Reference: ChEMBL document CHEMBL5154945, “Discovery and Optimization of Pyrrolopyrimidine Derivatives as Selective Disruptors of the Perinucleolar Compartment, a Marker of Tumor Progression toward Metastasis” (J Med Chem, 2022)
Active and inactive are the calls of the source. The rule behind the calls is not given here.

Legend:
SF-539 = assay: Anticancer activity against human SF-539 cells assessed as cell growth inhibition; assay type: functional, cell-based; settings: dose 1-100 µM, DDE = dose-dependent effect
SN12C = assay: Anticancer activity against human SN12C cells assessed as cell growth inhibition; assay type: functional, cell-based; settings: dose 1-100 µM, DDE = dose-dependent effect
[1] = biological target: D(4) dopamine receptor (Homo sapiens) (UniProt P21917); assay: Binding affinity to D4 receptor (unknown origin) at 10000 nM by radioligand displacement assay relative to control
Chain of D(4) dopamine receptor (Homo sapiens) (P21917 whole entry): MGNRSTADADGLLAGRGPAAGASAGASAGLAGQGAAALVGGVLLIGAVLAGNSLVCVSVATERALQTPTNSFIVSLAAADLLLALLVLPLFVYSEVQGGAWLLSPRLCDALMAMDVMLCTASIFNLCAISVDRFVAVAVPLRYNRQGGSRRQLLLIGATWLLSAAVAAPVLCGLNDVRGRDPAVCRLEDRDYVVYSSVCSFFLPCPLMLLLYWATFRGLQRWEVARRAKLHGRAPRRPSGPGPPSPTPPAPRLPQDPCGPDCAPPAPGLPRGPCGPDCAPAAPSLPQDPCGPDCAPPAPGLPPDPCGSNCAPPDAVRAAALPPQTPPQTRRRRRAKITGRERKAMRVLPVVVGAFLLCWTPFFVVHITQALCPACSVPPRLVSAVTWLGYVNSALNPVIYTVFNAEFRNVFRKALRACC

[2] = biological target: D(3) dopamine receptor (Homo sapiens) (UniProt P35462); assay: Binding affinity to D3 receptor (unknown origin) at 10000 nM by radioligand displacement assay relative to control
Chain of D(3) dopamine receptor (Homo sapiens) (P35462 whole entry): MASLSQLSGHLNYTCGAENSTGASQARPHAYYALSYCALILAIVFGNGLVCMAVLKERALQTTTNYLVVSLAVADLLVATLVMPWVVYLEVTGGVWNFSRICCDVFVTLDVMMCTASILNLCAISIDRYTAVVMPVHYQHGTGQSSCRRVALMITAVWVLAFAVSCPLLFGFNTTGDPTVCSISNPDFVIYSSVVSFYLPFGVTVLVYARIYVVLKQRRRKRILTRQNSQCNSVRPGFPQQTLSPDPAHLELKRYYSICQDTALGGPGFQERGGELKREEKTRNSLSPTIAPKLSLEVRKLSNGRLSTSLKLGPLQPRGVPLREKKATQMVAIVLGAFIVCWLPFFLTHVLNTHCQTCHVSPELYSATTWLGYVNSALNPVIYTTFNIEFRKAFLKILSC

SF-268 = assay: Anticancer activity against human SF-268 cells assessed as cell growth inhibition; assay type: functional, cell-based; settings: dose 1-100 µM, DDE = dose-dependent effect
[3] = biological target: Alpha-1B adrenergic receptor (Homo sapiens) (UniProt P35368); assay: Binding affinity to alpha1B receptor (unknown origin) at 10000 nM by radioligand displacement assay relative to control
Chain of Alpha-1B adrenergic receptor (Homo sapiens) (P35368 whole entry): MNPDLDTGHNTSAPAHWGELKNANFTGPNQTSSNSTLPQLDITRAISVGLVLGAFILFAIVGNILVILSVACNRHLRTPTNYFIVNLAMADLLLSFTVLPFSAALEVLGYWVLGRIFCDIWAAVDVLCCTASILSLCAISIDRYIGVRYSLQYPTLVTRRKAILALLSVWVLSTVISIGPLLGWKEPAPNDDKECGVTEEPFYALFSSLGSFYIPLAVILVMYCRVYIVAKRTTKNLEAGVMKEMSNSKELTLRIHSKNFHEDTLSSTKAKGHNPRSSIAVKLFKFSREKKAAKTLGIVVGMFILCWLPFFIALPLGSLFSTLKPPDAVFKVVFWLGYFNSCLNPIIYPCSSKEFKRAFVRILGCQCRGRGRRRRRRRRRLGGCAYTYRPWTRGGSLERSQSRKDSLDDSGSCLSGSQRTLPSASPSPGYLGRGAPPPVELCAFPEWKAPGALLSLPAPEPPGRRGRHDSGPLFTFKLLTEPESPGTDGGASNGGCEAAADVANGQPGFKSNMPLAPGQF

[4] = Tmax in female BALB/c mouse at 5 mg/kg, ip and measured upto 48 hrs by LC-MS/MS analysis; assay type: ADME, organism-based; settings: in vivo
Procedure, shortened: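 Fed female BALB/c mice, about 6–8 weeks old and 25–30 g, received a single IP dose of 5 or 25 mpk in NMP/PEG400/HP-β-CD aqueous vehicle (0.5 mg/mL for the 5 mpk dose). Three mice per time point were sampled up to 48 h by retro-orbital bleed under isoflurane into K2EDTA. Plasma was spun at 2000 g, 4 °C, frozen at -80 °C, and assayed by LC/MS/MS.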

[5] = Cytotoxicity against human PC-3M cells expressing PTB/GFP fusion protein assessed as reduction in ATP level and measured after 24 to 48 hrs by ATPlite luminescence assay; assay type: toxicity, cell-based
PC-3M = assay: Antiproliferative activity against human PC-3M cells expressing PTB/GFP fusion protein assessed as disruption of RNA synthesis marker NOPP140 at 1 uM measured after 1 hr by DAPI staining based immunofluorescence microscopy; assay type: functional, cell-based
Procedure, shortened: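 50,000 PC3M cells on chamber slides were treated with 1 μM compound for 1 h at 37 °C, then fixed in 4% paraformaldehyde for 15 min, permeabilized with 0.3% Triton X-100 and blocked in 3% BSA. Primary antibodies were anti-RPA194 (1:200) and anti-NOPP140 (1:100), overnight at 4 °C, followed by secondary antibodies and DAPI mounting. Confocal images at 63×, three images of about 200 cells per group; counts of bright objects were normalized to DAPI-stained nuclei.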

A549 = assay: Anticancer activity against human A549 cells assessed as cell growth inhibition; assay type: functional, cell-based; settings: dose 1-100 µM, DDE = dose-dependent effect
[6] = biological target: Delta-type opioid receptor (Homo sapiens) (UniProt P41143); assay: Binding affinity to DOR receptor (unknown origin) at 10000 nM by radioligand displacement assay relative to control
Chain of Delta-type opioid receptor (Homo sapiens) (P41143 whole entry): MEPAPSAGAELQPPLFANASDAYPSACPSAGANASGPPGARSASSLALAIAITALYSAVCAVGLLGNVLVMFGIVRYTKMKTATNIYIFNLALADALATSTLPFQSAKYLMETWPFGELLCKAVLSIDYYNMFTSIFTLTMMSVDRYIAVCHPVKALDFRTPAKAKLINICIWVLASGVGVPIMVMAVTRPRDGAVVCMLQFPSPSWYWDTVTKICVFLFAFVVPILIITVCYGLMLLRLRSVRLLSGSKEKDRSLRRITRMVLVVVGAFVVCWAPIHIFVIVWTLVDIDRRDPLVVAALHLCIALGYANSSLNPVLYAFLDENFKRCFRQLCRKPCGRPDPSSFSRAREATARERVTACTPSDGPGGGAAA

MCF7 = assay: Anticancer activity against human MCF7 cells assessed as cell growth inhibition; assay type: functional, cell-based; settings: dose 1-100 µM, DDE = dose-dependent effect
M14 = assay: Anticancer activity against human M14 cells assessed as cell growth inhibition; assay type: functional, cell-based; settings: dose 1-100 µM, DDE = dose-dependent effect

In the case of N=c1c2c(-c3ccccc3)c(-c3ccccc3)n(Cc3ccccc3)c2ncn1[C@H]1CC[C@H](O)CC1 [ML-246], the Activity (SF-539) is reported as “Dde”, the Activity (SN12C) is reported as “Dde” and the Activity [1] is reported as under 50%. The Activity [2] was under 50%, the Activity (SF-268) was “Dde” and the Activity [3] was under 50%. The Tmax [4] was 15 min, the IC50 [5] was 7.65 µM and the Activity (PC-3M) was “Active”. For the same compound, the Activity (A549) was “Dde”, the Activity [6] was under 50% and the Activity (MCF7) was “Dde”. For the same compound, the Activity (M14) was “Dde”.
